Sampled rows, rich in hits. Any-hit rate of the full collection: about 2.3%.
TRPC4 act = activators of mouse TRPC4 channel; Q9QUQ5; HEK293 TRPC4beta/mu-opioid, Fluo4 calcium fluorescence; hits give high values; B-score at 10 µM; hit rate 0.49% among 310,000; AID 2237;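 active means B-score above 5 SD of library B-scores, and initial fluorescence ratio not above library mean plus 5 SD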;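 further: positive B-score marks a calcium rise read as TRPC4 activation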
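Material: TRPC4beta and mu-opioid receptor HEK293 stable cells | Incubation: 45 min room-temperature Fluo4 loading, 110 s read | Detection: Kinetic Fluo4 calcium fluorescence | Measure: Integrated baseline-normalised fluorescence ratio, converted to per-well B score | Benchmarks: Low control buffer alone, high control maximal DAMGO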
TRPC4 potent = allosterically enhances the mouse TRPC4 cation channel | Q9QUQ5 | HEK293 TRPC4beta/mu-opioid, DAMGO EC20, Fluo-4 Ca2+ flux; hits give high values | B-score at 10 µM | hit rate 0.42% among 310,000;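 active means B-score of calcium response area above 5 SD of library B-scores, with initial fluorescence ratio within 5 SD of library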;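 further: B-score of integrated fluorescence ratio over time as area under calcium response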
TRPC6 inh = mouse TRPC6 channel inhibition; HEK293-TRPC6, membrane potential dye, ACh-evoked depolarization; hits give low values; hit rate 1.1% among 310,000; B-score at 10 µM; AID 2553; Q61143;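 active means B-score under library mean minus 3 SD, initial fluorescence not abnormally high, positive integrated signal ratio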;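 further: B-score derived from integrated fluorescence ratio over the kinetic read; more negative B-score means stronger inhibition of depolarization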
Target sequence (Q61143 whole entry, looked up): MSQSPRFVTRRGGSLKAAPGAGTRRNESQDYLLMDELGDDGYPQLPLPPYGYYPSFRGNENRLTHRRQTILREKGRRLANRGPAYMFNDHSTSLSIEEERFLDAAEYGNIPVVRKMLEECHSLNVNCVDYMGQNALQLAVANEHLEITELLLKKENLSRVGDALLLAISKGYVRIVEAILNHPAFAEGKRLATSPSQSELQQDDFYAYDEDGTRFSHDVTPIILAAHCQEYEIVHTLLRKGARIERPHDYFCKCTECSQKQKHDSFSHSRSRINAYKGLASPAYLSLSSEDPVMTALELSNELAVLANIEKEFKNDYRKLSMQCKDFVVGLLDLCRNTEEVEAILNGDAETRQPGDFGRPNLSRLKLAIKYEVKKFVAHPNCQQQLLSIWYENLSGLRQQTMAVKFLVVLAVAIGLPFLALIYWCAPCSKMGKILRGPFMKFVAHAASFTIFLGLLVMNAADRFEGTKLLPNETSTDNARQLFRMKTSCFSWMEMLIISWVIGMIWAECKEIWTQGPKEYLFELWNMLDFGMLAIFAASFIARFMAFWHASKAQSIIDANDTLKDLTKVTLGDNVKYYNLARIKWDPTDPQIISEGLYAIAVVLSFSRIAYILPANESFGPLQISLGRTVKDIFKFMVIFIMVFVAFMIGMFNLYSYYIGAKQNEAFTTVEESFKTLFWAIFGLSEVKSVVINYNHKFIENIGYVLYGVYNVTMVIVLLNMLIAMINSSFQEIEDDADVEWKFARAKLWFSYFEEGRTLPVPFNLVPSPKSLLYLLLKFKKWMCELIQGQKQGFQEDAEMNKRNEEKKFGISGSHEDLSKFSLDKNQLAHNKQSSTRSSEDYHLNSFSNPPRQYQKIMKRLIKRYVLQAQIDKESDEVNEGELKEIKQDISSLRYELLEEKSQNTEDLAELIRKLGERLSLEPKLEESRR
TRPC6 activator = activates the mouse TRPC6 cation channel; HEK293-TRPC6 membrane potential dye fluorescence; hits give high values; Q61143; B-score at 10 µM; hit rate 0.13% among 310,000;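 active means B-score of the integrated fluorescence ratio above library mean plus 3 SD, and starting fluorescence ratio within library mean plus 5 SD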;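 further: higher score means more depolarization so channel activation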
TRPC4 inh = TRPC4 (mouse) channel inhibition; HEK293 TRPC4beta/mu-opioid, DAMGO-evoked Fluo4 calcium flux; hits give low values; Q9QUQ5; AID 2247; B-score at 10 µM; hit rate 0.39% among 300,000;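 active means B-score over 3 SD under the library average, no early fluorescence shift, positive overall ratio signal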
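material = TRPC4beta/mu-opioid receptor HEK293 cell line | probe or stimulus = sequential submaximal and maximal DAMGO stimulation | compound dosing = one concentration per compound | measured by = Fluo4 Ca2+ flux fluorescence | evaluation = integrated fluorescence ratio relative to baseline, converted to per-well B score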
TRPC4 spec 2 = second selectivity test of TRPC6 inhibitors: effect on mouse TRPC4; shares compounds with TRPC6 inh; HEK293 TRPC4/MOR, membrane potential dye fluorescence; channel activated by saturating DAMGO dose; inhibition, % at 10 µM; hit rate 42% among 920; AID 2776;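 active means compounds whose fluorescence signal differed from control wells by over 3 SD, either direction, in both duplicate plates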
TRPC4 spec = tests whether TRPC6 inhibitors also affect mouse TRPC4. shares compounds with TRPC6 inh. HEK293 TRPC4/mu-opioid, membrane potential fluorescence. activity change, negative = inhibition, % at 10 µM. hit rate 61% among 920;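 active means rise or fall in signal beyond 3 SD of buffer-only wells in both replicate plates, either sign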;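 further: integrated kinetic ratio of fluorescence range over baseline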
HEK293 MPD ctr 2-1 = parental HEK293 nonspecific activity of TRPC6 inhibitors, second screen. signal change vs control, % at 10 µM. AID 2779. hit rate 31% among 920. parental HEK293 membrane potential dye fluorescence; maximal acetylcholine challenge after compound addition. shares compounds with TRPC6 inh;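 active means membrane potential signal moving either way by over 3 SD of the maximum-effect control, in both duplicate plates, meaning non-specific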
HEK293 MPD ctr-1 = checks TRPC6 inhibitor effects in parental HEK293 cells; shares compounds with TRPC6 inh; parental HEK293 membrane potential dye fluorescence; membrane potential signal change, % at 10 µM; hit rate 60% among 920;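 active means membrane potential signal shifting up or down by more than 3 SD of buffer-only wells, on both duplicate plates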
HEK293 MPD ctr-2 = checks TRPC6 modulator effects in parental HEK293 cells; AID 488924; membrane potential signal change, % at 10 µM; hit rate 51% among 2,400; membrane potential dye fluorescence; shares compounds with TRPC6 inh;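 active means membrane potential signal moves up or down beyond 5 SD from buffer-only wells, on both duplicate plates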
HEK293 MPD ctr 2-2 = parental HEK293 nonspecific activity of TRPC6 modulators, second screen. shares compounds with TRPC6 inh. membrane potential dye fluorescence; after compound, maximal acetylcholine stimulation. inhibition, % at 10 µM. hit rate 14% among 2,400. AID 488926;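 active means membrane potential signal drops by more than 5 SD from the mean control signal, in both duplicate plates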;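 further: plate controls were acetylcholine ECmax control wells for no effect and buffer only wells for full effect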
TRPC4 ctr mod = mouse TRPC4 off-target activity of TRPC6 modulators; shares compounds with TRPC6 inh; HEK293 TRPC4/mu-opioid, membrane potential fluorescence; percent change from control (negative = decrease, positive = increase), % at 10 µM; hit rate 69% among 2,400;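 active means membrane potential signal moved up or down beyond 5 SD of buffer control wells, in both duplicate plates, actives on both sides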;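 further: plate controls were assay buffer wells for no effect and DAMGO maximal-effect wells for full effect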
TRPC4 ctr inh 2 = mouse TRPC4 off-target activity of TRPC6 modulators, second screen; HEK293 TRPC4/mu-opioid, membrane potential dye fluorescence; stimulated with maximal-effect DAMGO; hit rate 55% among 2,400; shares compounds with TRPC6 inh; inhibition, % at 10 µM;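 active means drop in membrane potential signal beyond 5 SD of the control wells in both duplicate plates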;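 further: TRPC4 counter screen for TRPC6 hits run under conditions tuned for TRPC6 not TRPC4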
TRPC6 block conf = mouse TRPC6 inhibitor confirmation | hit rate 43% among 3,300 | shares compounds with TRPC6 inh | inhibition, % at 10 µM | HEK293-TRPC6, membrane potential dye, ACh-evoked depolarization;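 active means fluorescence ratio falls more than 5 SD below the full-stimulation control mean, in both duplicate runs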;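 further: integrated fluorescence ratio of peak minus minimum over baseline after agonist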
TRPC6 act conf = mouse TRPC6 activator confirmation | activation, % at 10 µM | hit rate 11% among 2,800 | HEK293-TRPC6 membrane potential dye fluorescence, FDSS | shares compounds with TRPC6 inh;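 active means ratio signal rise beyond 5 SD above unstimulated control wells' mean, seen in both duplicate runs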;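 further: plate controls were buffer EC0 wells for no effect and acetylcholine ECmax response for full effect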
* hit, by the source's call; i = inactive; . = no result given.

SMILES	TRPC4 act	TRPC4 potent	TRPC6 inh	TRPC6 activator	TRPC4 inh	HEK293 MPD ctr-2	HEK293 MPD ctr 2-2	TRPC4 ctr mod	TRPC4 ctr inh 2	TRPC6 block conf	TRPC6 act conf	others
CCN(CC)c1ccc(/C=C(/C#N)C(=O)NCc2ccccc2)o1	i	i	i	19*	i	590%*	i	183%*	i	i	132%*
COc1cc2nc(NCCCN3CCN(C)CC3)n3nc(-c4ccccc4)nc3c2cc1OC	i	i	-6.6*	i	i	-75%*	i	i	63%*	i	i
CC1(C)CC(=O)C2=C(C1)NC1=C(C(=O)c3ccccc31)C2c1cc([N+](=O)[O-])ccc1O (stereo not given)	i	i	-5.4*	i	i	i	i	-13%*	66%*	42%*	i
CCC(c1nnnn1C(C)(C)C)N(Cc1ccco1)Cc1cc2cccc(C)c2[nH]c1=O (stereo not given)	i	i	i	i	i	.	.	.	.	.	.
COc1ccc(C2=NN(c3ccccc3)C(=O)/C2=C\c2ccc(O)c(OC)c2)cc1	i	i	-6.8*	i	i	.	.	.	.	i	i	TRPC4 spec 2=i;TRPC4 spec=i;HEK293 MPD ctr 2-1=i;HEK293 MPD ctr-1=i
COc1ccccc1CN1CC(C(=O)NCCn2ccc(C)n2)CCC1=O (stereo not given)	i	i	i	i	i	.	.	.	.	.	.
CCCS(=O)(=O)c1c(S(=O)(=O)CCC)c2ccc(C(N)=O)cn2c1C(=O)OC	i	i	i	i	i	.	.	.	.	.	.
Cc1ccc(-n2nc3c(c2NC(=O)C(C)C)CS(=O)(=O)C3)cc1	i	i	-5.5*	i	i	i	i	21%*	i	i	.
COc1cc(/C=C2\S/C(=N/S(=O)(=O)Cc3ccccc3)NC2=O)c([N+](=O)[O-])cc1OC	i	i	i	i	i	.	.	.	.	.	.
CCOC(=O)c1c(C)n(-c2ccc(C)cc2)c2ccc(O)c(CN(C)C)c12	i	i	-5.7*	i	i	-96%*	i	-18%*	62%*	51%*	i
CN(CCCN1c2ccccc2CCc2ccccc21)CC(=O)c1ccc(Cl)cc1	i	i	i	i	i	.	.	.	.	.	.
CCN(CC)CCNC(=O)c1cc2cc3ccc(OC)cc3nc2o1	i	i	i	i	i	.	.	.	.	.	.
CC(C)[N+](C)(CCOC(=O)C1c2ccccc2Oc2ccccc21)C(C)C	i	i	-9.5*	i	i	.	.	.	.	105%*	i	TRPC4 spec 2=i;TRPC4 spec=i;HEK293 MPD ctr 2-1=-18%*;HEK293 MPD ctr-1=i
Cc1ccc(S(=O)(=O)NNc2nc3ccccc3nc2C(F)(F)F)cc1	i	i	-7*	i	i	.	.	.	.	i	i	TRPC4 spec 2=i;TRPC4 spec=i;HEK293 MPD ctr 2-1=i;HEK293 MPD ctr-1=i
N=c1c(C(=O)NCc2ccc(F)cc2)cc2c(=O)n3ccccc3nc2n1Cc1cccnc1	i	i	-5.8*	i	i	i	i	-34%*	i	52%*	i
CCN1CCN(c2c(Cl)cccc2NC(=O)c2ccc([N+](=O)[O-])cc2)CC1	99*	i	-5.9*	i	i	-225%*	i	-34%*	63%*	i	i
CC1CN(S(=O)(=O)c2cccc(C(=O)OC(C)C(=O)NC3CCCCC3C)c2)CC(C)O1 (stereo not given)	i	i	i	i	i	.	.	.	.	.	.
CN(C)CCN(Cc1ccco1)C(=O)c1cc2c(Cl)nc3ccccc3c2s1	i	i	-5.2*	i	i	i	i	i	i	i	i
COc1ccc2nc(SCC(N)=O)[nH]c2c1	i	i	i	i	i	.	.	.	.	.	.
COc1ccc(C)cc1NC(=O)C(NCC(O)c1ccccc1)c1ccccc1 (stereo not given)	i	i	i	i	i	.	.	.	.	.	.
CC(C)c1ccc2c(c1)CCC1C(C)(CN)CCCC21C (stereo not given)	i	i	-6.4*	i	i	-82%*	i	-12%*	81%*	58%*	i
CCN(CC)CCn1c2ccccc2c2cnc(N=CN(C)C)c(C#N)c21	i	i	-7.2*	i	i	.	.	.	.	i	i	TRPC4 spec 2=50%*;TRPC4 spec=-20%*;HEK293 MPD ctr 2-1=i;HEK293 MPD ctr-1=-166%*
CNCc1c(OCc2ccccc2)ccc2ccccc12	i	i	-7*	i	-6*	.	.	.	.	i	.	TRPC4 spec 2=44%*;TRPC4 spec=29%*;HEK293 MPD ctr 2-1=i;HEK293 MPD ctr-1=12%*
CCOC(=O)c1ccc(NC(=S)N2CCCC(C)C2)cc1 (stereo not given)	i	i	-5*	i	i	i	i	i	i	i	i
Cc1ccccc1Nc1nc(N)c2ccccc2n1	i	i	-6.8*	i	i	.	.	.	.	70%*	i	TRPC4 spec 2=32%*;TRPC4 spec=-26%*;HEK293 MPD ctr 2-1=36%*;HEK293 MPD ctr-1=-330%*
O=[N+]([O-])c1ccc(-c2nn(-c3ccccc3)cc2/C=N/n2c(-c3ccncc3)n[nH]c2=S)cc1	i	i	i	i	i	.	.	.	.	.	.
Cc1cc(=O)oc2c3c4c(cc12)OCCN4CCC3	i	i	i	i	i	.	.	.	.	.	.
CCn1c(N2CCN(S(=O)(=O)c3ccc(F)cc3)CC2)nc2ccccc21	i	i	i	i	i	.	.	.	.	.	.
COc1cc(/C=C2/C(=O)NN(c3ccc(Cl)c(Cl)c3)C2=O)cc([N+](=O)[O-])c1O	i	i	i	i	i	.	.	.	.	.	.
